Published values gathered from unrelated publications.
Target: Myosin light chain kinase, smooth muscle (MYLK, Homo sapiens, UniProt Q15746)

Compound	effect on	action	method	concentration	measurement	result
Cc1nn(C)cc1-c1nc2c(N3CCN(Cc4ccc(Cl)cc4)CC3)c(Cl)cnc2[nH]1	binding		competition with immobilised ligand	1 µM	remaining binding	89%
COc1ncccc1-c1cnn2ccc(N3CCN(C(=O)OC(C)C)CC3)nc12	binding		competition with immobilised ligand	1 µM	remaining binding	85%
C#Cc1n[nH]c2c(-c3cn([C@@H](C)c4ccccn4)c(=O)[nH]c3=O)cc(F)cc12	enzyme activity	inhibitor		0.1 µM	inhibition	1.4%
CC(C)(C)c1cc(C=C(C#N)C#N)cc(Br)c1O	enzyme activity	inhibitor		0.5 µM	remaining activity	90.6%
Cn1cc(-c2cccc(N3CCc4c(sc5c4CC(C)(C)C5)C3=O)c2CO)cc(Nc2ccncn2)c1=O	enzyme activity	inhibitor		1 µM	inhibition	-4%
O=c1[nH]c2ccccc2n1C1CCN(Cc2ccc(-c3[nH]c4cc5ncnc5cc4nc3-c3ccccc3)cc2)CC1	cell-free assay			0.5 µM	remaining signal	104%
C#Cc1n[nH]c2c(-c3cn([C@@H](C)c4ccccc4)c(=O)[nH]c3=O)cc(F)cc12	enzyme activity	inhibitor		0.1 µM	inhibition	-0.2%
Nc1ncc(-c2nc(N3CCOCC3)nc(N3CCOCC3)n2)c(C(F)F)n1	binding		competition with immobilised ligand	10 µM	remaining binding	78%
Cn1cncc1[C@](O)(COc1ccc(C#N)cc1-c1ccc(OC(F)(F)F)cc1)c1ccc(C#N)cc1	cell-free assay		competition with immobilised ligand	1 µM	remaining binding	88%
